Source: PubChem
CSN inh: blocks human CSN-mediated cullin deneddylation; inhibition, % at 12.5 µM; Purified CSN, SCF-Nedd8-OG deneddylation, fluorescence polarization; Q92905; 360,000 tested, 0.38% active;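 active = pattern-corrected inhibition above about 35%, with an unprinted fluorescence ratio check between 0.5 and 1.5, limit read from the data, passing the limit was not always enough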;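 also: 0% = enzyme with substrate and 100% = substrate without enzyme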
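Detection – fluorescence polarization · System – HEK293T-derived human Csn5 enzyme · Controls – substrate-only high control, full reaction low control · Timing – 90 min, room temperature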
SKN-1 inh: C. elegans SKN-1 inhibition | C. elegans VP596 Pgst-4::GFP/RFP ratio, acrylamide-induced, 24 h | inhibition, % at 21.8 µM | 360,000 tested, 0.49% active | AID 624304;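 active = interference check ratio from 0.5 to 1.5 plus GFP to RFP signal ratio inhibition reaching or exceeding a fixed threshold, cut at about 30% in these data, passing the limit was not always enough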
SUMO1 PPI mod: alters human SUMO1 binding to SIM partners | AID 602429 | 360,000 tested, 0.33% active | inhibition, % at 20 µM | SUMO1 binding to a labelled peptide, TR-FRET, 1 h; in the data active = inhibition above about 37%
Target sequence (P63165 whole entry, looked up): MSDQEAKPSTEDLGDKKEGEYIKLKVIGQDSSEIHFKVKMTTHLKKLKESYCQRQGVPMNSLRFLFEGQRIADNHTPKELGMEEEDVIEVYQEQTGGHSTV
MT1-MMP act inh: inhibitors of human MT1-MMP activation. 360,000 tested, 0.061% active. GFP/RFP ratio change, % at 20 µM. P50281. HT1080 RFP-PRO-GFP cells, GFP/RFP ratio fluorescence, overnight; percent of plate control window, DMSO zero;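 active = GFP/RFP ratio change of at least 30% with cell ATP level not reduced by more than half and red fluorescence within 50% of control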
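Test system: HT1080 cells expressing an RFP-PRO-GFP fluorescent reporter construct / Compound dosing: single-point 20 µM compound, 1% DMSO / Schedule: cells overnight before dosing, compound overnight, 37 °C, 5% CO2 / Evaluation: GFP/RFP fluorescence ratio / Control set: DMSO and RFP-L50D-GFP cell wells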
DNMT1 block: DNMT1 (human) enzyme inhibition | 360,000 tested, 0.83% active | inhibition (reported as % activation of signal), % at 10 µM | DNMT1 molecular beacon, Hinp1I cleavage, fluorescence; in the data active = inhibition above about 50%
Rpn11 block: blocks the human proteasome subunit Rpn11. O00487. human 26S proteasome, Ub4-pepOG fluorescence polarization; 20S core pre-blocked with epoxomicin. inhibition, % at 20 µM. 360,000 tested, 0.59% active. AID 588493;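 active = inhibition at 20 µM, scaled to each plate's controls, above about 33%, limit read from the data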
Rpn11 confirm: Rpn11 inhibition confirmation, single concentration; shares compounds with Rpn11 block; purified human 26S proteasome, Ub4-pepOG fluorescence polarization; proteasome pretreated with epoxomicin; inhibition, % at 20 µM; 1,900 tested, 29% active; AID 602318
MMP-2 counter-1: MMP-2 (human) inhibition counter-screen; shares compounds with Rpn11 block; recombinant MMP-2, FRET peptide cleavage fluorescence; inhibition, % at 20 µM; 1,900 tested, 4% active; AID 602330;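 also: human MMP-2 activated beforehand with APMA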
Thrombin FP: thrombin (bovine) inhibition counter-screen; shares compounds with Rpn11 block; bovine thrombin cleavage of Ub4-pepOG, fluorescence polarization; 1,900 tested, 13% active; inhibition, % at 20 µM; AID 602333;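 active = mean inhibition at least 40% at 20 µM, or signal 3 deviations below plate average, so some actives read negative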;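 also: plate controls were thrombin with DMSO for no effect and buffer wells lacking thrombin for full effect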
Target sequence (P00735 whole entry, looked up): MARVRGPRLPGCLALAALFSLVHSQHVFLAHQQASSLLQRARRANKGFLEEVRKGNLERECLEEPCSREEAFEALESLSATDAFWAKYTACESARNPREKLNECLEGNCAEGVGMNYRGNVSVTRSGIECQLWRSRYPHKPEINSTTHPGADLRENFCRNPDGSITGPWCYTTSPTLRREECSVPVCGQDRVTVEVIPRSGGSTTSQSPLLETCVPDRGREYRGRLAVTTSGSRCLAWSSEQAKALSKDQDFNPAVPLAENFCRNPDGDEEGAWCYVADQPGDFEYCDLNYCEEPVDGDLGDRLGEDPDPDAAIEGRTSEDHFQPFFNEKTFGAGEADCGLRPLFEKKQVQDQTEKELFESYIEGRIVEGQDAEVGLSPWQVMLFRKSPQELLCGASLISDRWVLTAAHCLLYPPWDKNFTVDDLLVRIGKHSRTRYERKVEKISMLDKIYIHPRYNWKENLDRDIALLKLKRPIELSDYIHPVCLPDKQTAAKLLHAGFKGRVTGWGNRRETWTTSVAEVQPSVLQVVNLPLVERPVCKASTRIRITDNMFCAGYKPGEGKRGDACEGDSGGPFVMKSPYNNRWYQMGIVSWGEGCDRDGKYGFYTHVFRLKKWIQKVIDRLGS
CSN deneddyl val: Csn5 (human) deneddylation inhibition, single-concentration validation. AID 720654. shares compounds with CSN inh. inhibition, % at 16.6 µM. 540 tested, 62% active. Csn5 deneddylation of SCF-Nedd8OG, fluorescence polarization, 90 min; in the data active = inhibition above about 50%;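 also: 0% = DMSO with enzyme and 100% = no enzyme wells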
MMP-2 counter-2: MMP-2 (human) inhibition, counter-screen for CSN hits; shares compounds with CSN inh; recombinant MMP-2, FRET substrate fluorescence, 60 min; inhibition, % at 16.6 µM; 540 tested, 33% active; AID 720655;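 active = corrected plate-normalized z-score of 5 or more, or -5 or less, or inhibition of 15% or more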;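 also: plate controls were DMSO wells with enzyme for no effect and buffer wells lacking MMP-2 for full effect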
Thrombin counter: counter-screen for CSN deneddylation inhibitors: bovine thrombin inhibition; 540 tested, 49% active; AID 720656; shares compounds with CSN inh; inhibition, % at 16.6 µM; bovine thrombin cleavage of Ub4-pepOG, fluorescence polarization;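 active = inhibition at or above a set limit, with a fluorescence interference ratio between 0.5 and a set maximum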
* = called active by the depositor; nt = not tested or not shown. Sampled rows, rich in hits. Any-hit rate of the full collection: about 2.3%. Rule as the data show it, unless noted: active = inhibition above about 40%; inactive = the rest.

SMILES | CSN inh | SKN-1 inh | SUMO1 PPI mod | MT1-MMP act inh | DNMT1 block | Rpn11 block | Rpn11 confirm | MMP-2 counter-1 | Thrombin FP | others
Cc1ccc(N2C(=O)/C(=C/N3CCN(C(=O)c4ccco4)CC3)C(=O)NC2=S)cc1C | 15 | 9 | 9 | -13 | -6 | 88* | 10 | 7 | -1
CCCCn1nnnc1C(CCSC)N1CCC(n2c(=O)[nH]c3ccccc32)CC1 (stereo unspecified) | 2 | 7 | 2 | -4 | 1 | -2 | nt | nt | nt
Cc1ccc(/C=C2\C(=O)NC(=S)N(c3ccc(F)cc3)C2=O)o1 | 26 | 3 | 11 | -10 | 35 | 41* | 44* | 55* | 57*
COc1ccc(N2C(=O)NC(=O)/C(=C\c3cn(C)c4ccccc34)C2=O)cc1 | 14 | 5 | -14 | -10 | 3 | nt | nt | nt | nt
Cc1cccc(N2C(=O)/C(=C/N3CCN(C(=O)c4ccco4)CC3)C(=O)NC2=S)c1 | 14 | 34 | -1 | -14 | -6 | 50* | 19 | 10 | 14
Cc1cccc(N2C(=O)NC(=O)/C(=C\c3ccc(N4CCOCC4)cc3)C2=O)c1 | 2 | 15 | 2 | -2 | -1 | -1 | nt | nt | nt
COc1cc2c(cc1OC)-c1c(OC)c(OC)cc3c1C(C2)N(C)CC3 (stereo unspecified) | 2 | 12 | 10 | 9 | 33 | -10 | nt | nt | nt
O=C(NCC1=C(c2ccc3ccccc3c2)C[C@@H]2CC[C@H]1N2Cc1ccco1)c1nccs1 | 1 | 11 | -2 | -2 | -7 | -4 | nt | nt | nt
O=c1c2ccccc2nc(/C=C/c2ccc(O)cc2)n1-c1ccc(O)cc1 | -2 | -7 | -12 | -149 | 3 | 17 | nt | nt | nt
COc1ccc(OC(=O)N(C)C[C@@H]2OCc3cnnn3CCCC(=O)N([C@@H](C)CO)C[C@@H]2C)cc1 | 2 | -13 | 1 | 5 | 8 | -7 | nt | nt | nt
COc1ccc(N2C(=O)/C(=C/c3ccc(N(C)C)o3)C(=O)NC2=S)cc1 | 24 | 19 | -223 | -62 | 5 | nt | nt | nt | nt
O=C1NC(=O)C(=Cc2ccc(Cl)cc2)C(=O)N1 | -3 | -2 | 4 | 8 | nt | nt | nt | nt | nt
CCOc1ccccc1-n1c(O)c(C=Nc2ccc(N(CC)CC)cc2)c(=O)[nH]c1=O | 14 | 9 | -28 | -14 | -4 | 56* | 49* | 3 | 38
CCN(CC)c1ccc(/C=C/[N+](=O)[O-])cc1 | 23 | 20 | -14 | -11 | 1 | 68* | 50* | -45 | 53*
CCOP(=O)(OCC)/C(C#N)=C/c1ccoc1 | 7 | 16 | -4 | -11 | 7 | 54* | 0 | -60 | -9
Cc1ccc(Cn2cc(C=O)c(-c3ccc(C)cc3)n2)cc1 | -5 | 17 | 3 | 0 | 2 | 37* | 3 | 3 | -16
CN(C)c1ccc(/C=C2\C(=O)NC(=O)N(CCc3ccc(F)cc3)C2=O)cc1 | 22 | 59 | -3 | 7 | -5 | 50* | 10 | 1 | -90
Cc1cc(C(C#N)c2ccc(Cl)cc2)c(Cl)cc1NC(=O)c1cc(I)cc(I)c1O (stereo unspecified) | 12 | -17 | 51* | 7 | 74* | 47* | -2 | -5 | -6
CCOP(=O)(CCP(=O)(OCC)OCC)OCC.C[CH2][Sn]([Cl])([Cl])[CH2]C | -3 | -1 | -2 | -15 | -6 | -3 | nt | nt | nt
O=S(=O)(c1cc(Cl)cc(Cl)c1)N1Cc2cc(N3CCOCC3)ccc2-n2nncc2C1 | 1 | -12 | -2 | 2 | -1 | -2 | nt | nt | nt
COc1ccc(-n2c(/C=C/c3ccc(O)cc3)nc3ccccc3c2=O)cc1 | 6 | 7 | -19 | -69 | -1 | 48* | 15 | 47* | 4
C=CCn1c(O)c(/C=C/C=Nc2ccccc2)c(=O)[nH]c1=O | 24 | 23 | -21 | -23 | -2 | 88* | 98* | -59 | -47
O=c1[nH]c(=O)n(-c2cccc(F)c2)c(O)c1/C=C1\C=Nc2ccccc21 | 6 | 20 | -17 | -9 | 3 | 62* | 9 | -22 | 3
CN(C)P1(=O)N(C)CCN1C | -2 | 10 | -1 | 6 | -1 | 8 | nt | nt | nt
Cc1ccccc1NC(=NCCCN1CC1)Nc1ccccc1C | 117* | -17 | 34* | 5 | -100 | 92* | 99* | -128 | 52* | CSN deneddyl val=-59;MMP-2 counter-2=26*;Thrombin counter=29*
SMILES | CSN inh | SKN-1 inh | SUMO1 PPI mod | MT1-MMP act inh | DNMT1 block | Rpn11 block | Rpn11 confirm | MMP-2 counter-1 | Thrombin FP | others
FC(F)(F)c1ccc(-c2ccc3c(c2)CNCc2cnnn2-3)cc1 | -1 | 4 | 0 | 4 | 3 | -1 | nt | nt | nt
COC1C(C)OC(OC2CC(C)(O)Cc3cc4c(c(O)c32)C(=O)c2c(O)cc3c(c2C4=O)OC2OC3(C)C(O)C(N(C)C)C2O)C(OC)C1(C)OC (stereo unspecified) | -73 | 58 | -56 | -32 | 34 | -18 | nt | nt | nt
Cc1cc(/C=C2/C(=O)NC(=O)N(c3ccc(Br)cc3)C2=O)c(C)n1C | 13 | 9 | -8 | -6 | -4 | 52* | 6 | 5 | -57
O=C(NN=Cc1ccc(N(CCCl)CCCl)cc1)C(=O)c1c[nH]c2ccccc12 | 6 | -2 | -6 | -5 | -13 | 52* | 57* | 14 | 34
O=C(O)C(O)(c1ccc(Cl)cc1)C1(O)CCCC1 (stereo unspecified) | 3 | -8 | 0 | 4 | 1 | -1 | nt | nt | nt
CCOP(=O)(OCC)c1ccc(O)cc1 | 3 | -1 | -2 | -2 | -3 | -2 | nt | nt | nt
COc1ccc(Cn2c(N)c(C(=O)NCc3ccco3)c3nc4ccccc4nc32)cc1 | 7 | 16 | 5 | -29 | -19 | 67* | -2 | -37 | -4
